Active and inactive are the calls of the source. The rule behind the calls is not given here.

Assay [1] concerns Neuron. Nature of the assay: Effect on L-glutamic acid/CaCl2 induced increase in intracellular calcium level in rat neuronal cells pretreated for 5 mins at 10 ug/ml after 20 mins in relative to control. The format is functional. The method, boiled down:
(§1)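 Rat cortical neurons were loaded with 4 μM fura-2-AM, then preincubated 5 min with 0.1, 1 or 10 µg/ml compound in Ca/Mg-free Locke's, pH 7.4. 200 µM L-glutamic acid plus 2.5 mM CaCl2 was added at 10 min. The 340/380 nm ratio increase was recorded over 20 min and expressed as % of vehicle control.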
On the technique in general: Calcium assays in cells follow changes in intracellular calcium, usually with a dye or a luminescent sensor.

The test system of assay [2] is Primary neuron. Nature of the assay: Effect on 5-HT/CaCl2 induced increase in intracellular calcium level in rat primary neuronal cells pretreated for 5 mins at 0.1 ug/ml after 10 mins. The format is functional, cell-based.
For assay [3], the system named is Primary neuron. As to the kind of experiment: Effect on 5-HT/CaCl2 induced increase in intracellular calcium level in rat primary neuronal cells pretreated for 5 mins at 3 ug/ml after 20 mins in relative to control. Format: functional, cell-based. In short, it runs like this: (§2)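 Rat cortical neurons from E17–18 Wistar embryos were grown serum-free on poly-L-lysine glass. They were loaded with 4 μM fura-2-AM for 1 h at 37 °C. Cells were preincubated 5 min with compound (0.01–10 µg/ml) in Ca/Mg-free Locke's, pH 7.4. 200 µM 5-HT plus 2.5 mM CaCl2 was added at 10 min. The 340/380 ratio increase was imaged over 20 min as % of DMSO/water control, ±SD of 3–5 experiments, ~90 cells each.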

Assay [4] concerns HeLa. As to the kind of experiment: Cytotoxicity against HeLa cells at 10 ug/ml after 72 hrs by MTT assay. Conditions: Homo sapiens. Format: functional, cell-based. The method, boiled down:
(§3)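 Cells exposed 72 h to a range of concentrations; viability by MTT colorimetric read at 595 nm after overnight incubation at 37 °C. PC12 grown in DMEM/10% FCS/5% horse serum; HeLa and L5178y in RPMI 1640/10% FCS; all at 37 °C, 5% CO2.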
On the technique in general: Formazan colour is commonly taken as a measure of viable cells.

Assay [5] can be described thus: Effect on 5-HT/CaCl2 induced increase in intracellular calcium level in rat primary neuronal cells pretreated for 5 mins at 1 ug/ml after 20 mins in relative to control. The format is functional, Primary neuron. The method, boiled down: as §2
Assay [6] deals with Neuron. As to the kind of experiment: Effect on L-glutamic acid/CaCl2 induced increase in intracellular calcium level in rat neuronal cells pretreated for 5 mins at 0.1 ug/ml after 20 mins in relative to control. The format is functional. In short, it runs like this:
as §1

Assay [7] in a line: Effect on 5-HT/CaCl2 induced increase in intracellular calcium level in rat primary neuronal cells pretreated for 5 mins at 0.03 ug/ml after 20 mins in relative to control. The format is functional, Primary neuron. In short, it runs like this:
as §2

In assay [8] the test system is Neuron. As to the kind of experiment: Effect on NMDA/CaCl2 induced increase in intracellular calcium level in rat neuronal cells pretreated for 5 mins at 1 ug/ml after 20 mins in relative to control. Format: functional. In short, it runs like this:
(§4)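 Rat cortical neurons were fura-2-loaded (4 μM, 1 h, 37 °C) and preincubated 5 min with 0.1, 1 or 10 µg/ml compound in Ca/Mg-free Locke's, pH 7.4. They were stimulated at 10 min with 200 µM NMDA plus 2.5 mM CaCl2. The fura-2 340/380 ratio change was followed for 20 min and set relative to the vehicle control (100%).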

The nature of assay [9]: Effect on 5-HT/CaCl2 induced increase in intracellular calcium level in rat primary neuronal cells pretreated for 5 mins at 0.1 ug/ml after 20 mins in relative to control. Format: functional, Primary neuron. The method, boiled down: as §2
In assay [10] the test system is PC-12. As to the kind of experiment: Cytotoxicity against PC12 cells at 10 ug/ml after 72 hrs by MTT assay. The format is functional, cell-based. In short, it runs like this: as §3
Assay [11] can be described thus: Effect on 5-HT/CaCl2 induced increase in intracellular calcium level in rat primary neuronal cells pretreated for 5 mins at 0.3 ug/ml after 20 mins in relative to control. Format: functional, Primary neuron. In short, it runs like this: as §2
Assay [12] deals with Suberites domuncula. As to the kind of experiment: Effect on 5-HT/CaCl2 induced increase in intracellular calcium level in Suberites domunculas sponge cell pretreated for 5 mins at 0.1 ug/ml in relative to control.
Assay [13] has as its system Primary neuron. As to the kind of experiment: Effect on 5-HT/CaCl2 induced increase in intracellular calcium level in rat primary neuronal cells pretreated for 5 mins at 10 ug/ml after 20 mins in relative to control. The format is functional, cell-based. The method, boiled down: as §2
Assay [14] concerns Suberites domuncula. Nature of the assay: Effect on 5-HT/CaCl2 induced increase in intracellular calcium level in Suberites domunculas sponge cell pretreated for 5 mins at 1 ug/ml in relative to control.
Assay [15] concerns Neuron. Nature of the assay: Effect on NMDA/CaCl2 induced increase in intracellular calcium level in rat neuronal cells pretreated for 5 mins at 0.1 ug/ml after 20 mins in relative to control. The format is functional. The method, boiled down: as §4
The subject of assay [16] is Primary neuron. As to the kind of experiment: Effect on 5-HT/CaCl2 induced increase in intracellular calcium level in rat primary neuronal cells pretreated for 5 mins at 0.01 ug/ml after 20 mins in relative to control. The format is functional, cell-based. The method, boiled down: as §2
In assay [17] the test system is Neuron. Nature of the assay: Effect on NMDA/CaCl2 induced increase in intracellular calcium level in rat neuronal cells pretreated for 5 mins at 10 ug/ml after 20 mins in relative to control. Format: functional. The method, boiled down:
as §4

The test system of assay [18] is Neuron. Nature of the assay: Effect on L-glutamic acid/CaCl2 induced increase in intracellular calcium level in rat neuronal cells pretreated for 5 mins at 1 ug/ml after 20 mins in relative to control. The format is functional. In short, it runs like this: as §1
For assay [19], the system named is L5178Y. Nature of the assay: Cytotoxicity against L5178y cells at 10 ug/ml after 72 hrs by MTT assay. Format: functional, cell-based. In short, it runs like this:
as §3

The subject of assay [20] is HEK293. As to the kind of experiment: Effect on 5-HT/CaCl2 induced increase in intracellular calcium level in HEK cells pretreated for 5 mins at 1 ug/ml after 20 mins in relative to control. Format: functional, cell-based. The note with it: Homo sapiens. The method, boiled down:
(§5)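 Cells on poly-L-lysine coverglass, loaded with 10 μM fura-2-AM (1 h, 37 °C), washed, held 1 h. In Ca2+/Mg2+-free Locke's solution pH 7.4, 1 μg/ml compound added for 5 min, then 200 μM 5-HT plus 2.5 mM CaCl2 at 10 min. 340/380 nm ratio recorded ≥20 min; rise vs 0.1% DMSO or water control set to 100%; three independent experiments, mean ± SD.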

The test system of assay [21] is PC-12. As to the kind of experiment: Effect on 5-HT/CaCl2 induced increase in intracellular calcium level in PC12 cells pretreated for 5 mins at 1 ug/ml after 20 mins in relative to control. Format: functional. In short, it runs like this: as §5

For the molecule `O=C(O[C@@H]1CCN[C@@H](C(=O)O)C1)c1cc(Br)c[nH]1` [DAMIPIPECOLIN], the Activity is 96.6% in assay [1]; “Not toxic” in assay [4]; 38% in assay [5]; 83.3% in assay [6]; 71.6% in assay [7]; 70.4% in assay [8]. For the same molecule, the Activity is 11.2% in assay [9]; “Not toxic” in assay [10]; 29.7% in assay [11]; 114.1% in assay [15]; 105.9% in [17]; 90.5% in assay [18]. Further, the Activity entry in assay [19] was “Not toxic”. Moreover, the result in [2] was Active. Also, the result in [3], in assay [12], in assay [13], in assay [14] and in [16] was inactive.

Turning to `C[N+]1(C)C[C@H](OC(=O)c2cc(Br)c[nH]2)C[C@@H]1C(=O)[O-]` [DAMITURICIN], the outcome in [20] was inactive. Besides, the Activity entry in assay [4] is “Not toxic”; in [21] it was 43.8%; in assay [10], “Not toxic”; in [19], “Not toxic”.

For the origin of these results see ChEMBL document CHEMBL1149630, “Damipipecolin and damituricin, novel bioactive bromopyrrole alkaloids from the Mediterranean sponge Axinella damicornis” (2007).
